Experiment [1] addresses Mu-type opioid receptor (Rattus norvegicus, UniProt P33535). The experiment in a line: Binding affinity to mu opioid receptor in Sprague-Dawley rat brain membrane. The format is cell membranes. In a few lines:
(§1)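 Competition binding at equilibrium (2.5 h, 23 °C) on brain P2 synaptosomal membranes from Sprague-Dawley rats. Membranes were preincubated to strip endogenous opioid peptides and stored at −80 °C in buffered 20% glycerol. Filtration used GFC filters pre-soaked in 0.1% polyethylenimine, washed three times with ice-cold buffered BSA. Five to eight doses were run in duplicate, 3–5 independent membrane preparations each. Ki by Cheng–Prusoff, mean ± SE.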

In experiment [2] the target is Delta-type opioid receptor (Rattus norvegicus, UniProt P33533). The experiment in a line: Binding affinity to delta opioid receptor in Sprague-Dawley rat brain membrane. Type of experiment: cell membranes. The method in brief:
as §1

For experiment [3], the species on record is Rattus norvegicus. The experiment in a line: Selectivity ratio of Sprague-Dawley rat mu opioid receptor to Sprague-Dawley rat delta opioid receptor. The method in brief:
(§2)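 Ratio of the Ki values for δ and μ sites, both from the same rat brain synaptosome competition binding assay (2.5 h, 23 °C; Cheng–Prusoff Ki).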

Experiment [4] addresses T1, Delta-type opioid receptor (Mus musculus, UniProt P32300). In words: Agonist activity at delta opioid receptor assessed as inhibition of electrically-stimulated mouse vas deferens contraction. Type of experiment: functional, tissue-based. In a few lines:
(§3)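 Isolated tissues in organ baths of balanced physiological salt buffer, pH 7.5. δ: single mouse vas deferens. μ: 2–3 cm myenteric plexus–longitudinal muscle strips from the small intestine of male Hartley guinea pigs. Read-out was inhibition of electrically evoked contraction; IC50 from dose–response curves, mean ± SE of separate assays. Internal standards were DPDPE (vas deferens) and PL-017 (ileum).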

In experiment [5] the target is Mu-type opioid receptor (Cavia porcellus, UniProt P97266). In words: Agonist activity at mu opioid receptor assessed as inhibition of electrically-stimulated Hartley guinea pig contraction. The format is functional, Hartely. The method in brief:
as §3

Experiment [6] addresses T1, Delta-type opioid receptor. In words: Antagonist activity at delta opioid receptor assessed as DPDPE-stimulated mouse vas deferens contraction. The format is functional, tissue-based. As to conditions: read-out: pA2 (converted). The method in brief:
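Mouse vas deferens in an organ bath with physiological salt buffer, pH 7.5, electrically stimulated. Antagonism was measured against the δ agonist DPDPE and expressed as pA2 from a Schild plot.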

For experiment [7], the species on record is Rattus norvegicus. The experiment in a line: Selectivity ratio of rat delta opioid receptor to rat mu opioid receptor. The method in brief: as §2

Data on 7 compounds can be found in ChEMBL document CHEMBL1143936, “Role of benzimidazole (Bid) in the delta-opioid agonist pseudopeptide H-Dmt-Tic-NH-CH(2)-Bid (UFP-502)” (Bioorg Med Chem, 2008).

Structures are written as SMILES.

A word on the Ki: it is the dissociation constant of the complex between target and ligand, obtained from inhibition or displacement. The low end stands for tighter binding, the high end for weaker binding. As usually defined, the IC50 is the concentration that gives 50% inhibition.

Mu-type opioid receptor (Rattus norvegicus, UniProt P33535), sequence (P33535 whole entry): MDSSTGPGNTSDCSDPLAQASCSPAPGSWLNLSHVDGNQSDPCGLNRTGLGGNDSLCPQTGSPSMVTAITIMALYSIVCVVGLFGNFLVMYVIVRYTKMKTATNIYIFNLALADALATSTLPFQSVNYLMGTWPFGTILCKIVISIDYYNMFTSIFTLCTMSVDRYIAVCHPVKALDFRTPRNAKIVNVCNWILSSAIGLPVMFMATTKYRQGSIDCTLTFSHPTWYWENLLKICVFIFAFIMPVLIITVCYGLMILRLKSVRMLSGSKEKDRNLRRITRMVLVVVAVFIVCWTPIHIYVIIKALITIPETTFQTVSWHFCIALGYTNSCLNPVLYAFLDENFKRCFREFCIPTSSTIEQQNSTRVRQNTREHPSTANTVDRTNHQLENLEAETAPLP
Mu-type opioid receptor (Cavia porcellus, UniProt P97266), sequence (P97266 whole entry): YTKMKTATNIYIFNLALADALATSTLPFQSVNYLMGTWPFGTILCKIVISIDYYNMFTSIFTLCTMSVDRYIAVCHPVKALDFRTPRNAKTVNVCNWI
Delta-type opioid receptor (Rattus norvegicus, UniProt P33533), sequence (P33533 whole entry): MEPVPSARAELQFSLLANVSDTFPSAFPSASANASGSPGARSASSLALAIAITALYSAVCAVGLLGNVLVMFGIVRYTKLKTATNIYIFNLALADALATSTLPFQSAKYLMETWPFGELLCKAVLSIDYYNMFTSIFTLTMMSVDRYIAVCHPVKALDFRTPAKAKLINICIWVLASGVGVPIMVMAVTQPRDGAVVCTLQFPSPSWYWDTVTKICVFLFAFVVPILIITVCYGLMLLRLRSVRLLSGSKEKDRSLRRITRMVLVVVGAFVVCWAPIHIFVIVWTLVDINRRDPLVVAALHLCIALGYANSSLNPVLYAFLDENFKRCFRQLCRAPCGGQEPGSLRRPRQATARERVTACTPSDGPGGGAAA
T1 sequence (P32300 whole entry): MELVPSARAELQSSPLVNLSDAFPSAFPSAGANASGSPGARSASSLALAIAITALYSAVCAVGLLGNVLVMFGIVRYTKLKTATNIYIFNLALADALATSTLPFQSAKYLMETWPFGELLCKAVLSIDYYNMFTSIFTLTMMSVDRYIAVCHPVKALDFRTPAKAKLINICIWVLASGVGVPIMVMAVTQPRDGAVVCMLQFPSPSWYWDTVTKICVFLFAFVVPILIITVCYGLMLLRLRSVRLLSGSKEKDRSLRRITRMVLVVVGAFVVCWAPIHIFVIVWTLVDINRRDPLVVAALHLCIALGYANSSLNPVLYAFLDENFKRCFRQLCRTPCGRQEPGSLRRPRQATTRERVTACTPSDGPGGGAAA

Regarding `Cc1cc(O)cc(C)c1C[C@H](N)C(=O)N1Cc2ccccc2C[C@H]1C(=O)NCc1ncc[nH]1`, the values for the Ki in experiment [1] and in experiment [2] were 1.18 nM and 0.114 nM, respectively. For the same compound, the Ratio Ki in experiment [3] was found to be 10. In addition, the results for the IC50 in experiment [4] and in experiment [5] were 3.63 nM and 113 nM, respectively.

On to `Cc1cc(O)cc(C)c1C[C@H](N)C(=O)N1Cc2ccccc2C[C@H]1C(=O)NCc1nc2ccccc2[nH]1`, for which the IC50 in experiment [4] was determined as 0.94 nM; in experiment [5], 35.5 nM.

Take `Cc1cc(O)cc(C)c1C[C@H](N)C(=O)N1Cc2ccccc2C[C@H]1C(=O)NCc1nc(-c2ccccc2)c[nH]1`: the Ki worked out at 6.74 nM in experiment [1] and 0.443 nM in experiment [2]. Further, the Kb in experiment [6] was 0.398 nM. In experiment [3], the Ratio Ki was 15. For the same compound, the IC50 in experiment [5] came to 154 nM.

Turning to `Cc1cc(O)cc(C)c1C[C@H](N)C(=O)N1Cc2ccccc2C[C@H]1C(=O)NCc1nc2ccccc2s1`, the inhibition constant (Ki) in experiment [1] is 1.06 nM; in experiment [2], 0.145 nM. In addition, in experiment [6], the Kb is 0.427 nM. For the same compound, the Ratio Ki in experiment [3] is 7.3. Moreover, the IC50 in experiment [5] stood at 129 nM.

For the compound `Cc1cc(O)cc(C)c1C[C@H](N)C(=O)N1Cc2ccccc2C[C@H]1C(=O)NCc1nc2ccccc2o1`, the Ki in experiment [1] was determined as 1.42 nM; in experiment [2], 0.283 nM. Moreover, in experiment [6], the Kb is 0.38 nM. Further, in experiment [3], the Ratio Ki was 5. In addition, the IC50 in experiment [5] is 170 nM.

As for `Cc1cc(O)cc(C)c1C[C@H](N)C(=O)N1Cc2ccccc2C[C@H]1C(=O)NCC1Cc2ccccc2C1`, the Ki in experiment [1] came to 0.16 nM; in experiment [2], 0.199 nM. Further, the Ratio Ki in experiment [7] was determined as 1.2. Further, the figures for the IC50 in experiment [4] and in experiment [5] were 129 nM and 28.4 nM, respectively.

Turning to `Cc1cc(O)cc(C)c1C[C@H](N)C(=O)N1Cc2ccccc2C[C@H]1C(=O)NCc1cc2ccccc2[nH]1`, the Ki in experiment [1] worked out at 0.7 nM; in experiment [2], 0.066 nM. Moreover, the Kb in experiment [6] was 0.355 nM. Further, the Ratio Ki in experiment [3] turned out to be 10.6. The IC50 in experiment [5] came to 209 nM.
